Calls of active or inactive are those of the source. The calls are words filed in the database; no cut-off is given here.
What was measured:
[1] = test system: Human immunodeficiency virus 1; experiment: Antiviral activity against HIV1 3B in human MT4 cells assessed as virus-induced cytopathogenicity after 4 days by MTT assay; type: functional, organism-based; conditions: Human immunodeficiency virus 1, 3B, MT4, 96 h
In short: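 MT-4 cells (1 × 10⁵ cells/mL) were infected with HIV-1 IIIB at an MOI of 0.02 and cultured with various concentrations of compound for 4 days at 37 °C. Viable cells were counted by MTT. The value is the concentration giving 50% protection against the viral cytopathic effect.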

[2] = Cytotoxicity against human M8166 cells after 4 days by MTT assay; type: cell-based
[3] = Cytotoxicity against human MT4 cells after 4 days by MTT assay; type: cell-based
In short: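 Mock-infected MT-4 cells were run in parallel with the antiviral assay, with various concentrations of compound for 4 days at 37 °C. Viability was read by MTT. The value is the concentration that reduces viability by 50%.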

[4] = test system: Human immunodeficiency virus type 1 reverse transcriptase (Human immunodeficiency virus 1), Q72547 [M184V]; experiment: Activity at reverse transcriptase M184V mutant in HIV1 assessed as suppression of replication
[5] = test system: Human immunodeficiency virus 2; experiment: Antiviral activity against HIV2 in human M8166 cells assessed as virus-induced cytopathogenicity after 4 days by MTT assay; type: functional, organism-based; conditions: Human immunodeficiency virus 2, M8166, 96 h
In short: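 M8166 cells (1 × 10⁵) were infected with HIV-2 at an MOI of 0.1 and cultured with various concentrations of compound for 4 days at 37 °C. Viability was read by MTT. The value is the concentration giving 50% protection against the viral cytopathic effect.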

Row | SMILES | EC50 [1] | CC50 at 96 h [2] | CC50 at 96 h [3] | Activity [4] | EC50 [5]
1 | Cc1cn([C@H]2C[C@H](O)[C@@](C#N)(CO)S2)c(=O)[nH]c1=O | 37 nM | > 10 µM | > 100 µM | Active | 23 nM
2 | Cc1cn([C@H]2C[C@H](O)[C@](CO)(N=[N+]=[N-])S2)c(=O)[nH]c1=O | 20 nM | > 10 µM | 40 µM |  | 24 nM
3 | C#C[C@]1(CO)S[C@@H](n2cc(C)c(=O)[nH]c2=O)C[C@@H]1O | 310 nM | > 10 µM | > 100 µM | Active | 130 nM
4 | Cc1cn([C@H]2C[C@H](O)[C@](CO)(Sc3ccccc3)S2)c(=O)[nH]c1=O | > 100000 nM | > 100 µM | > 100 µM |  | > 100000 nM
5 | CO[C@]1(CO)S[C@@H](n2cc(C)c(=O)[nH]c2=O)C[C@@H]1O | > 4000 nM | > 100 µM | > 100 µM |  | 1200 nM
6 | C=CC[C@]1(CO)S[C@@H](n2cc(C)c(=O)[nH]c2=O)C[C@@H]1O | > 100000 nM | > 100 µM | > 100 µM |  | > 100000 nM

Source: ChEMBL document CHEMBL1144022, “Synthesis and anti-HIV activity of 4'-substituted 4'-thiothymidines: a new entry based on nucleophilic substitution of the 4'-acetoxy group” (J Med Chem, 2008)
